Active and inactive are the calls of the source. The rule behind the calls is not given here.
How the values were obtained:
Staphylococcus aureus [1] = assay: Antibacterial activity against methicillin-resistant Staphylococcus aureus ATCC 33591 by NCCLS method; format: functional, organism-based
How it was run: (§1)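 Broth microdilution (modified NCCLS). Samples in DMSO serially diluted in 0.9% saline, tested in duplicate, highest final concentration 20 μg/mL. Inoculum matched to 0.5 McFarland standard by absorbance at 630 nm, then diluted in cation-adjusted Mueller–Hinton broth. Growth, solvent and medium controls on each plate. Absorbance at 530 nm read before and after incubation. IC50 taken from percent growth versus concentration plot; MIC is lowest concentration with no detectable growth; MBC is lowest concentration killing the organism.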

[2] = test system: Mycobacterium intracellulare; assay: Antibacterial activity against Mycobacterium intracellular ATCC 23068 by alamar blue method; format: functional, organism-based
How it was run: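 Modified Alamar blue method (Franzblau). Samples in DMSO serially diluted in 0.9% saline, in duplicate, final concentrations starting at 20 μg/mL. Inoculum adjusted to 0.5 McFarland, then diluted in Middlebrook 7H9 with OADC enrichment plus 5% Alamar blue. Fluorescence read (ex 544/em 590 nm) before and after incubation. IC50 from percent growth versus concentration. MIC is no detectable growth.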

Staphylococcus aureus [3] = assay: Antibacterial activity against Staphylococcus aureus ATCC 29213 by NCCLS method; format: functional, organism-based; how it was run: as §1
[4] = Cytotoxicity against african green monkey Vero cell after 48 hrs by neutral red uptake assay; format: cell-based; settings: chlorocebus sabaeus, Vero cells; read-out: TC50
How it was run: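 VERO kidney fibroblasts seeded at 25,000 cells/well and incubated 24 h. Compounds added, highest concentration 10 μg/mL, then 48 h further incubation. Viable cells measured by neutral red assay. IC50 taken from growth-inhibition dose curves. Doxorubicin as positive control, DMSO as vehicle control.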

Escherichia coli [5] = assay: Antibacterial activity against Escherichia coli at 20 ug/ml by NCCLS method; format: functional, organism-based
How it was run: (§2)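 Modified NCCLS broth microdilution. DMSO-dissolved samples serially diluted in 0.9% saline, tested in duplicate, final concentrations starting at 20 μg/mL. Inoculum set to 0.5 McFarland (absorbance 630 nm) and diluted in cation-adjusted Mueller–Hinton broth. Growth, solvent and medium controls on each plate. Read at 530 nm before and after incubation. IC50 from percent growth versus concentration. MIC is lowest concentration with no detectable growth.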

Aspergillus fumigatus [6] = assay: Antifungal activity against Aspergillus fumigatus ATCC 204305 at 20 ug/ml by NCCLS method; format: functional, organism-based
How it was run: (§3)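 Modified NCCLS microdilution for fungi. Samples in DMSO serially diluted with 0.9% saline, in duplicate, final concentrations from 20 μg/mL down. Inocula matched to 0.5 McFarland (630 nm) and diluted in Sabouraud dextrose broth. Growth, solvent and medium controls included. OD 530 nm read before and after incubation. IC50 from percent growth curve. MIC is no detectable growth. MFC is lowest concentration killing the organism.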

Cryptococcus neoformans = assay: Antifungal activity against Cryptococcus neoformans ATCC 90113 by NCCLS method; format: functional, organism-based; how it was run: as §3
Candida albicans = assay: Antifungal activity against Candida albicans ATCC 90028 by NCCLS method; format: functional, organism-based; how it was run: as §3
Escherichia coli [7] = assay: Antibacterial activity against Escherichia coli by NCCLS method; format: functional, organism-based; how it was run: as §2
Aspergillus fumigatus [8] = assay: Antifungal activity against Aspergillus fumigatus ATCC 204305 by NCCLS method; format: functional, organism-based; how it was run: as §3

SMILES | IC50 (Staphylococcus aureus [1]) [µg/mL] | MBC (Staphylococcus aureus [1]) [µg/mL] | MIC (Staphylococcus aureus [1]) [µg/mL] | IC50 [2] [µg/mL] | MBC [2] [µg/mL] | MIC [2] [µg/mL] | IC50 (Staphylococcus aureus [3]) [µg/mL] | MBC (Staphylococcus aureus [3]) [µg/mL] | MIC (Staphylococcus aureus [3]) [µg/mL] | CC50 at 48 h [4] [µg/mL] | Activity (Escherichia coli [5]) | IC50 (Cryptococcus neoformans) [µg/mL] | MFC (Cryptococcus neoformans) [µg/mL] | MIC (Cryptococcus neoformans) [µg/mL] | IC50 (Candida albicans) [µg/mL] | MFC (Candida albicans) [µg/mL] | MIC (Candida albicans) [µg/mL] | IC50 (Escherichia coli [7]) [µg/mL] | MBC (Escherichia coli [7]) [µg/mL] | MIC (Escherichia coli [7]) [µg/mL] | also measured
C[n+]1cccc(N(CCCCCC2CCCCC2)c2ccc(C#N)cc2)c1.[I-] | 6.2 | 20 | 10 | 2.8 | 5 | 5 | 2.5 | 20 | 5 | > 10 | inactive |  |  |  |  |  |  |  |  |  | Activity (Aspergillus fumigatus [6]): inactive
C[n+]1cccc2c1c1cc(C#N)ccc1n2CCCCCC1CCCCC1.[I-] | 5.8 | 20 | 10 | 2.1 | 5 | 2.5 | 2.6 | 20 | 5 | > 10 | inactive | 2.8 | 5 | 5 | 19 | > 20 | 20 |  |  |  | Activity (Aspergillus fumigatus [6]): inactive
C[n+]1cccc(N(CCCCCC2CCCCC2)c2cccc(C#N)c2)c1.[I-] | 3.9 | 10 | 10 | 2 | 10 | 2.5 | 0.8 | 20 | 1.3 |  | inactive |  |  |  |  |  |  |  |  |  | 
C[n+]1cccc2c1c1cccc(Cl)c1n2CCCCCC1CCCCC1.[I-] | 1.2 | 5 | 2.5 | 0.5 | 5 | 0.6 | 0.2 | 10 | 0.3 | > 10 |  | 0.3 | 0.6 | 0.6 | 2.5 | 5 | 5 | 5.7 | > 20 | > 20 | IC50 (Aspergillus fumigatus [8]): 16 µg/mL; MFC (Aspergillus fumigatus [8]): 20 µg/mL; MIC (Aspergillus fumigatus [8]): 20 µg/mL
C[n+]1cccc2c1c1cc(Cl)ccc1n2CCCCCC1CCCCC1.[I-] | 1.3 | 10 | 2.5 | 0.7 | 2.5 | 1.3 | 0.5 | 10 | 1.3 | > 10 |  | 0.4 | 0.6 | 0.6 | 2 | 5 | 5 | 5.9 | > 20 | > 20 | IC50 (Aspergillus fumigatus [8]): 16 µg/mL; MFC (Aspergillus fumigatus [8]): 20 µg/mL; MIC (Aspergillus fumigatus [8]): 20 µg/mL
C[n+]1cccc2c1c1ccc(Cl)cc1n2CCCCCC1CCCCC1.[I-] | 1.2 | 2.5 | 2.5 | 0.7 | 5 | 1.3 | 0.4 | 5 | 0.6 | > 10 |  | 0.3 | 0.6 | 0.6 | 2.9 | 10 | 5 | 5.9 | > 20 | > 20 | IC50 (Aspergillus fumigatus [8]): 16 µg/mL; MFC (Aspergillus fumigatus [8]): > 20 µg/mL; MIC (Aspergillus fumigatus [8]): 20 µg/mL
C[n+]1cccc(N(CCCCCC2CCCCC2)c2ccccc2C#N)c1.[I-] | 6.4 | 20 | 20 | 3.5 | 20 | 5 | 1.3 | 10 | 2.5 |  | inactive |  |  |  |  |  |  |  |  |  | 
COc1ccc(N(CCCCCC2CCCCC2)c2ccc[n+](C)c2)cc1.[I-] | 1.9 | 10 | 5 | 1 | 5 | 1.3 | 0.3 | 10 | 0.6 | > 10 |  |  |  |  |  |  |  | 5.4 | > 20 | > 20 | Activity (Aspergillus fumigatus [6]): inactive
COc1cccc(N(CCCCCC2CCCCC2)c2ccc[n+](C)c2)c1.[I-] | 4.8 | 20 | 10 | 3.3 | 10 | 5 | 0.8 | 20 | 1.3 |  | inactive |  |  |  |  |  |  |  |  |  | 
C[n+]1cccc(N(CCCCCC2CCCCC2)c2ccc(F)cc2)c1.[I-] | 3 | 20 | 5 | 3.2 | 10 | 5 | 0.7 | 10 | 1.3 | > 10 |  |  |  |  |  | > 20 |  | 18 | > 20 | > 20 | Activity (Aspergillus fumigatus [6]): inactive
CSc1ccc2c(c1)c1c(ccc[n+]1C)n2CCCCCC1CCCCC1.[I-] | 1.1 | 10 | 2.5 | 0.7 | 2.5 | 1.3 | 0.4 | 5 | 0.6 | > 10 |  | 0.3 | 0.6 | 0.6 | 2.1 | 5 | 5 | 5.6 | > 20 | > 20 | IC50 (Aspergillus fumigatus [8]): 13 µg/mL; MFC (Aspergillus fumigatus [8]): 20 µg/mL; MIC (Aspergillus fumigatus [8]): 20 µg/mL
C[n+]1cccc2c1c1cc(F)ccc1n2CCCCCC1CCCCC1.[I-] | 2.8 | 20 | 5 | 1.2 | 5 | 2.5 | 0.7 | 20 | 1.3 | > 10 |  | 0.6 | 1.3 | 1.3 | 6.5 | 20 | 20 | 13 | > 20 | > 20 | IC50 (Aspergillus fumigatus [8]): 12 µg/mL; MFC (Aspergillus fumigatus [8]): > 20 µg/mL; MIC (Aspergillus fumigatus [8]): 20 µg/mL
